E-selectin induc – induces E-selectin expression in human endothelial cells; P16581; HUVEC E-selectin immunofluorescence imaging; normalized: neutral wells 0, TNF-alpha wells 100; activation, % at 7.58 µM; actives 0.37% (n = 260,000); AID 686992;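 active = mean E-selectin-positive cell signal at least 10% of the positive control, reached in at least 60% of replicates, without over 20% cell loss; inconclusive = no rule given, readout overlaps actives, possibly toxicity-flagged; inactive = the rest, including those meeting only one limit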
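Read-out basis: % PE-positive cells; Test system: HUVEC primary endothelial cells; Technique: immunofluorescence imaging; Dosing: single-point compound dose.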
ERAP1 HTS inh – inhibitors of human ERAP1 aminopeptidase | recombinant ERAP1, Leu-AMC fluorescence, 60 min | inhibition, % at 10.7 µM | actives 0.15% (n = 340,000);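 active = mean replicate inhibition of at least 30%, or all replicates individually reaching that 30% level; inactive = mean below 30% and not every replicate reaching it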;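 note: 0% = neutral control wells and 100% = L-leucinethiol positive control wells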
PglD inh – inhibitors of Campylobacter jejuni PglD acetyltransferase; purified PglD enzyme, DTNB colorimetric CoA detection; inhibition, % at 12.5 µM; actives 0.098% (n = 360,000); AID 602405; in the data active = inhibition above about 16%, passing the limit was not always enough; inconclusive = no clear call, values can overlap the other calls
SIRT5 inh – sirtuin-5 (human) deacylase inhibition; Q9NXA8; Purified SirT5, succinyl-peptide AMC, trypsin-coupled fluorescence; AID 652115; actives 1.1% (n = 330,000); inhibition, % at 15 µM; in the data active = inhibition above about 15%; inconclusive = no clear call, values can overlap the other calls
DENV2 CPE – DENV2-induced cell death inhibition; CPE inhibition, % at 9.99 µM; DENV2-infected cells, cytopathic effect rescue, plate reader; actives 1.7% (n = 350,000); in the data active = CPE inhibition above about 20%, passing the limit was not always enough; inconclusive = no clear call, values can overlap the other calls; tested in BHK-21 cells;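 note: 0% = median of neutral control wells and 100% = median of positive control wells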
Active calls of the source: *; ? = inconclusive; / = no result given. This is a sample that favours compounds with a hit; in the whole collection about 2.5% have one here.

SMILES	E-selectin induc	ERAP1 HTS inh	PglD inh	SIRT5 inh	DENV2 CPE
CN(C)/C=N/c1c(C#N)cnn1C	-0.8	2.5	-1.7	2.7	17.8
COc1ccc(S(=O)(=O)N(C)C[C@H]2OCCCC[C@@H](C)Oc3ccc(NC(=O)Nc4ccc(F)cc4)cc3C(=O)N([C@@H](C)CO)C[C@H]2C)cc1	0.2	0.4	-2.6	17.0*	-0.6
CCOc1ccccc1NC(=O)CN1c2cccc3cccc(c23)S1(=O)=O	-0.2	4.3	-0.3	18.5*	0.7
O=C1CCC(C(=O)N2CCCCCC2)CN1Cc1cccc(C(F)(F)F)c1 (stereo not drawn)	1.6	-2.5	-1.4	18.1*	0.1
O=C1CCN(Cc2ccccc2)CCN1[C@H](COc1ccccc1)c1ccccc1	0.4	/	-7.0	/	-4.8
COC(=O)c1cn(C(=O)OC)c2ccccc12	/	/	-2.9	/	/
COC(=O)c1cc(C(=O)OC)[nH]n1	/	5.5	/	15.6*	6.1
COc1cccc(NC(=O)COc2ccc(C)cc2)c1	/	/	-3.6	/	/
COCC(=O)Nc1ccc2c(c1)C(=O)N(C)C[C@@H](OC)[C@@H](C)CN(Cc1cccc(F)c1)[C@H](C)CO2	-0.3	-1.9	-0.2	7.7	-6.9
CC(C)c1ccc(NC2CCCN(C(=O)CCN3CCCC3=O)C2)cc1 (stereo not drawn)	1.0	-0.8	1.5	0.2	-13.5
COc1ccccc1/C=N/NC(=O)c1ccccc1Cl	/	-2.9	/	-1.0	4.6
N#Cc1ccccc1NC(=O)CN1C(=O)NC2(CCCC2)C1=O	0.5	-5.9	-1.2	7.3	-0.8
C[C@@H]1CN([C@@H](C)CO)C(=O)c2cc(NC(=O)Nc3ccc(F)cc3)ccc2O[C@H]1CN(C)C	-2.6	0.8	-3.4	0.4	26.6*
C[C@@H]1CN([C@@H](C)CO)C(=O)c2cccc(NC(=O)Nc3ccc4c(c3)OCO4)c2O[C@@H]1CN(C)C	/	-2.3	-2.0	-0.4	23.5*
CCCC#Cc1cnc2c(c1)C(=O)N([C@@H](C)CO)C[C@@H](C)[C@H](CN(C)C(=O)C1CCCCC1)O2	0.8	/	/	/	/
CNc1cccc(-c2ccccc2CO)n1	-0.1	-1.6	4.8	/	30.1*
COc1ccc(-c2nc3c(C)cc(Br)cn3c2Cc2cccc(F)c2)cc1OC	0.1	-4.9	5.5	-1.9	89.3*
COc1ccc(CN2CCC(C(=O)NC(c3ccc4c(c3)OCO4)c3ccccn3)CC2)cc1 (stereo not drawn)	/	0.4	5.7	-2.5	100.5*
O=C(CN1CCOCC1)NCC[C@H]1CC[C@@H](NC(=O)Nc2ccc(F)cc2)[C@@H](CO)O1	1.3	-1.5	1.7	3.6	-4.6
CCc1cc2c(=O)[nH]c(COC)nc2s1	/	2.8	/	-1.3	45.7*
Cc1ccccc1-c1cnc2c(c1)C(=O)N([C@@H](C)CO)C[C@@H](C)[C@H](CN(C)C(=O)c1ccncc1)O2	-0.1	-0.2	4.7	-2.5	-9.2
C[C@H](CO)N1C[C@H](C)[C@H](CN(C)Cc2ccc(C(F)(F)F)cc2)Oc2ccc(N(C)C)cc2C1=O	0.5	4.5	0.3	/	40.1*
CC(C)OC(=O)c1c(NC(=O)c2cnn3c2NC(c2ccccc2)CC3C(F)(F)F)sc2c1CCCC2 (stereo not drawn)	/	/	-2.8	/	/
O=C(N[C@H]1CC[C@@H](CCNC(=O)C2CCCC2)O[C@@H]1CO)c1ccccn1	-0.1	1.7	-1.3	-1.5	3.5
CCS(=O)(=O)N1CCCCN2[C@H](CO)[C@H](c3ccc(-c4ccc(C#N)cc4)cc3)[C@H]2C1	-0.4	-1.1	-2.5	-0.4	55.5*
O=C(c1ccc(N2CCCC2)c([N+](=O)[O-])c1)N1CCN(S(=O)(=O)c2ccccc2)CC1	0.5	1.1	0.4	32.6*	8.4
CCc1ccc(NC(=O)c2cc(C)nn2-c2ccccc2)cc1	6.7	-3.6	-3.2	9.0	-3.3
COc1ccc(S(=O)(=O)N(C)C[C@@H]2OCCCC[C@@H](C)Oc3ccc(NC(=O)c4ccccc4)cc3C(=O)N([C@@H](C)CO)C[C@@H]2C)cc1	-0.1	-2.3	-1.9	4.1	29.4*
O=C(NCCCCc1ccccc1)c1ccc(Br)o1	/	/	-4.8	/	/
CNC[C@H]1Oc2c(NC(=O)Nc3ccc4c(c3)OCO4)cccc2C(=O)N([C@@H](C)CO)C[C@H]1C	0.1	-2.3	-6.0	99.0*	-1.9

High-throughput results (PubChem BioAssay)
